≈ marks a conversion by molar mass, not a printed value.
Key:
Type in all cases: functional
Streptococcus pneumoniae [1] = test: In vitro antibacterial activity against efflex resistant Streptococcus pneumoniae 7701
Procedure, shortened: (§1)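 MIC determined by agar dilution per NCCLS recommendations. Strains: S. pneumoniae 49619 (erythromycin-susceptible); S. pneumoniae 700904 and S. pyogenes 2912 (erm-encoded MLSB-resistant); S. pneumoniae 7701 and S. pyogenes 1323 (mef-encoded efflux-resistant); H. influenzae 33929 (ampicillin-resistant).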

Streptococcus pyogenes [2] = test: In vitro antibacterial activity against efflex resistant Streptococcus pyogenes 1323; procedure, shortened: as §1
Staphylococcus aureus = test: In vitro antibacterial activity against erythromycin susceptible Staphylococcus aureus 25923
Procedure, shortened: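 MIC by agar dilution following NCCLS recommendations; S. aureus 25923 is an erythromycin-susceptible strain.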

Streptococcus pneumoniae [3] = test: In vitro antibacterial activity against erythromycin susceptible Streptococcus pneumoniae 49619; procedure, shortened: as §1
Streptococcus pneumoniae [4] = test: In vitro antibacterial activity against macrolide-lincosamide-streptogramin resistant Streptococcus pneumoniae 700904; procedure, shortened: as §1
Haemophilus influenzae = test: In vitro antibacterial activity against ampicillin resistant Haemophilus influenzae 33929; procedure, shortened: as §1
Streptococcus pyogenes [5] = test: In vitro antibacterial activity against macrolide-lincosamide-streptogramin resistant Streptococcus pyogenes 2912; procedure, shortened: as §1

CC[C@H]1OC(=O)C[C@@H](O)[C@H](C)[C@@H](O[C@@H]2O[C@H](C)[C@@H](OC(=O)NCCc3ccccc3)[C@H](N(C)C)[C@H]2O)[C@@H](CC=O)C[C@@H](C)C(=O)/C=C/C(C)=C/[C@@H]1CO[C@@H]1O[C@H](C)[C@@H](O)[C@@H](OC)[C@H]1OC
MIC (Streptococcus pneumoniae [1]): 2 µg/mL (≈ 2.18 µM) | MIC (Streptococcus pyogenes [2]): 0.25 µg/mL (≈ 0.272 µM) | MIC (Staphylococcus aureus): 2 µg/mL (≈ 2.18 µM) | MIC (Streptococcus pneumoniae [3]): 1 µg/mL (≈ 1.09 µM) | MIC (Streptococcus pneumoniae [4]): > 64 µg/mL | MIC (Haemophilus influenzae): 16 µg/mL (≈ 17.4 µM) | MIC (Streptococcus pyogenes [5]): > 64 µg/mL

CC[C@H]1OC(=O)C[C@@H](O)[C@H](C)[C@@H](O[C@@H]2O[C@H](C)[C@@H](OC/C=C/c3cnc4ccccc4c3)[C@H](N(C)C)[C@H]2O)[C@@H](CC=O)C[C@@H](C)C(=O)/C=C/C(C)=C/[C@@H]1CO[C@@H]1O[C@H](C)[C@@H](O)[C@@H](OC)[C@H]1OC
MIC (Streptococcus pneumoniae [1]): 0.0625 µg/mL (≈ 0.0665 µM) | MIC (Streptococcus pyogenes [2]): 0.0625 µg/mL (≈ 0.0665 µM) | MIC (Staphylococcus aureus): 0.5 µg/mL (≈ 0.532 µM) | MIC (Streptococcus pneumoniae [3]): 0.0625 µg/mL (≈ 0.0665 µM) | MIC (Streptococcus pneumoniae [4]): 1 µg/mL (≈ 1.06 µM) | MIC (Haemophilus influenzae): 4 µg/mL (≈ 4.26 µM) | MIC (Streptococcus pyogenes [5]): 8 µg/mL (≈ 8.52 µM)

C=CCO[C@H]1[C@H](N(C)C)[C@@H](O)[C@H](O[C@H]2[C@@H](CC=O)C[C@@H](C)C(=O)/C=C/C(C)=C/[C@H](CO[C@@H]3O[C@H](C)[C@@H](O)[C@@H](OC)[C@H]3OC)[C@@H](CC)OC(=O)C[C@@H](O)[C@@H]2C)O[C@@H]1C
MIC (Streptococcus pneumoniae [1]): 0.5 µg/mL (≈ 0.616 µM) | MIC (Streptococcus pyogenes [2]): 0.125 µg/mL (≈ 0.154 µM) | MIC (Staphylococcus aureus): 1 µg/mL (≈ 1.23 µM) | MIC (Streptococcus pneumoniae [3]): 0.5 µg/mL (≈ 0.616 µM) | MIC (Streptococcus pneumoniae [4]): > 64 µg/mL | MIC (Haemophilus influenzae): 8 µg/mL (≈ 9.85 µM) | MIC (Streptococcus pyogenes [5]): 32 µg/mL (≈ 39.4 µM)

CC[C@H]1OC(=O)C[C@@H](O)[C@H](C)[C@@H](O[C@@H]2O[C@H](C)[C@@H](O/C=C\Cc3cnc4ccccc4c3)[C@H](N(C)C)[C@H]2O)[C@@H](CC=O)C[C@@H](C)C(=O)/C=C/C(C)=C/[C@@H]1CO[C@@H]1O[C@H](C)[C@@H](O)[C@@H](OC)[C@H]1OC
MIC (Streptococcus pneumoniae [1]): 0.0625 µg/mL (≈ 0.0665 µM) | MIC (Streptococcus pyogenes [2]): 0.0625 µg/mL (≈ 0.0665 µM) | MIC (Staphylococcus aureus): 0.5 µg/mL (≈ 0.532 µM) | MIC (Streptococcus pneumoniae [3]): 0.0625 µg/mL (≈ 0.0665 µM) | MIC (Streptococcus pneumoniae [4]): 0.5 µg/mL (≈ 0.532 µM) | MIC (Haemophilus influenzae): 4 µg/mL (≈ 4.26 µM) | MIC (Streptococcus pyogenes [5]): 16 µg/mL (≈ 17 µM)

CC[C@H]1OC(=O)[C@H](C)[C@@H](O[C@H]2C[C@@](C)(OC)[C@@H](O)[C@H](C)O2)[C@H](C)[C@@H](O[C@@H]2O[C@H](C)C[C@H](N(C)C)[C@H]2O)[C@](C)(O)C[C@@H](C)C(=O)[C@H](C)[C@@H](O)[C@]1(C)O [ERYTHROMYCIN]
MIC (Streptococcus pneumoniae [1]): 8 µg/mL (≈ 10.9 µM) | MIC (Streptococcus pyogenes [2]): 16 µg/mL (≈ 21.8 µM) | MIC (Staphylococcus aureus): 0.5 µg/mL (≈ 0.681 µM) | MIC (Streptococcus pneumoniae [3]): 0.06 µg/mL (≈ 0.0818 µM) | MIC (Streptococcus pneumoniae [4]): > 64 µg/mL | MIC (Haemophilus influenzae): 4 µg/mL (≈ 5.45 µM) | MIC (Streptococcus pyogenes [5]): > 64 µg/mL

CC[C@H]1OC(=O)C[C@@H](O)[C@H](C)[C@@H](O[C@@H]2O[C@H](C)[C@@H](O[C@H]3C[C@@](C)(O)[C@@H](O)[C@H](C)O3)[C@H](N(C)C)[C@H]2O)[C@@H](CC=O)C[C@@H](C)C(=O)/C=C/C(C)=C/[C@@H]1CO[C@@H]1O[C@H](C)[C@@H](O)[C@@H](OC)[C@H]1OC [TYLOSIN]
MIC (Streptococcus pneumoniae [1]): 0.25 µg/mL (≈ 0.273 µM) | MIC (Streptococcus pyogenes [2]): 0.25 µg/mL (≈ 0.273 µM) | MIC (Staphylococcus aureus): 2 µg/mL (≈ 2.18 µM) | MIC (Streptococcus pneumoniae [3]): 0.25 µg/mL (≈ 0.273 µM) | MIC (Streptococcus pneumoniae [4]): 64 µg/mL (≈ 69.9 µM) | MIC (Haemophilus influenzae): 8 µg/mL (≈ 8.73 µM) | MIC (Streptococcus pyogenes [5]): > 64 µg/mL

From ChEMBL document CHEMBL1148318, “Synthesis and antibacterial activity of a novel class of 4'-substituted 16-membered ring macrolides derived from tylosin” (2004)
